Test results taken from ChEMBL document CHEMBL3861989, “Amending HIV Drugs: A Novel Small-Molecule Approach To Target Lupus Anti-DNA Antibodies” (J Med Chem, 2016).
The source made the active and inactive calls. The calls are words filed in the database; no cut-off is given here.

Legend:
Mus musculus [1] = organism: Mus musculus; assay: Binding affinity to mouse anti-dsDNA monoclonal antibody R4A assessed as inhibition of RA4 binding to DWEYS peptide at 5 to 50 uM preincubated for 1 hr followed by DWEYS peptide addition measured after 1 hr by ELISA
Summary of the method: (§1)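 Competitive ELISA: plates coated with DWEYS peptide overnight at 37 °C uncovered, blocked 3% BSA/PBS 1 h 37 °C. Compounds at varying concentrations preincubated with R4A (20 µg/mL) 1 h 37 °C, then added to washed wells 1 h 37 °C. Detection with alkaline phosphatase anti-mouse IgG (1:1000, 1 h RT), pNPP substrate 30–60 min, absorbance 405 nm.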

Mus musculus [2] = organism: Mus musculus; assay: (§2) Binding affinity to mouse anti-dsDNA monoclonal antibody R4A assessed as inhibition of RA4 binding to DWEYS peptide preincubated for 1 hr followed by DWEYS peptide addition measured after 1 hr by ELISA; summary of the method: as §1
Mus musculus [3] = assay: Toxicity in CD-1 mouse assessed as behavioral changes administered daily for 1 week; type: organism-based; conditions: in vivo, 168 h
Mus musculus [4] = assay: Induction of delayed onset of systemic lupus erythematosus disease in NZB/W F1 mouse model at 5 mg/kg/day, ip bid administered on day 1 at 22 weeks of age measured daily during compound dosing up to 34 weeks of age; type: functional
Summary of the method: (§3)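 Female NZB/W F1 mice from 22 weeks of age, before severe proteinuria, grouped by matched mean proteinuria and body weight (n = 10/group). Vehicle or compound at 5 mg kg−1 day−1 given ip twice daily. Body weight weekly, proteinuria every 2 weeks. Removal on ≥20% weight loss, prostration, or ≥3+ proteinuria two consecutive weeks; study end at 46 weeks.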

Mus musculus [5] = assay: Toxicity in CD-1 mouse assessed as tissue abnormalities administered daily for 1 week; type: organism-based; conditions: in vivo, 168 h
[6] = as §2; summary of the method: as §1
Mus musculus [7] = assay: Increase in disease free survival in NZB/W F1 mouse systemic lupus erythematosus model at 5 mg/kg/day, ip bid administered on day 1 at 22 weeks of age measured daily during compound dosing up to 34 weeks of age; type: functional, organism-based; summary of the method: as §3
Mus musculus [8] = assay: Inhibition of IgG level in glomeruli of NZB/NZW F1 mouse systemic lupus erythematosus model at 5 mg/kg/day, ip bid administered on day 1 at 22 weeks of age; type: functional, organism-based
Summary of the method: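 Female NZB/W F1 mice dosed ip twice daily (5 mg kg−1 day−1) from 22 weeks of age. Formalin-fixed, paraffin-embedded terminal kidney sections from three representative mice per group stained for mouse IgG in glomeruli.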

Mus musculus [9] = assay: Inhibition of lymphocyte aggregation in kidney of NZB/NZW F1 mouse systemic lupus erythematosus model at 5 mg/kg/day, ip bid administered on day 1 at 22 weeks of age measured at 60 weeks by hematoxylin and eosin staining based assay; type: functional, organism-based
Summary of the method: (§4)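 Female NZB/W F1 mice dosed ip twice daily (5 mg kg−1 day−1) from 22 weeks of age. Formalin-fixed, paraffin-embedded kidney sections stained with H&E and scored blind by one investigator, 0–3+ each for glomerular sclerosis, hypercellularity, crescents, interstitial nephritis and perivascular infiltrates. Combined scores assessed at 60 weeks.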

Mus musculus [10] = assay: anti-DWEYS peptide reactivity in serum of NZB/NZW F1 mouse systemic lupus erythematosus model at 5 mg/kg/day, ip bid administered on day 1 to 71
Mus musculus [11] = assay: Reduction in interstitial inflammation score in kidney of NZB/NZW F1 mouse systemic lupus erythematosus model at 5 mg/kg/day, ip bid administered on day 1 at 22 weeks of age measured daily during compound dosing at 60 weeks by conglomerate blinded analysis; type: functional, organism-based; summary of the method: as §4
Mus musculus [12] = assay: Inhibition of glomerulonephropathy in kidney of NZB/NZW F1 mouse systemic lupus erythematosus model at 5 mg/kg/day, ip bid administered on day 1 at 22 weeks of age measured at 60 weeks by hematoxylin and eosin staining based assay; type: functional, organism-based; summary of the method: as §4
Mus musculus [13] = organism: Mus musculus; assay: Binding affinity to mouse anti-dsDNA monoclonal antibody R4A assessed as inhibition of RA4 binding to mouse kidney glomeruli antigens by measuring suppression of antibody deposition in kidney glomeruli at 50 uM preincubated for 1 hr followed by glomeruli addition by fluorescence microscopic analysis
Summary of the method: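 Murine glomeruli isolated and adhered to glass slides. R4A (20 µg/mL) preincubated with compound (50 µM) 1 h at 37 °C, then applied to glomeruli 1 h at room temperature. Bound antibody detected with FITC-conjugated anti-mouse IgG, PBS washes, fluorescence imaging.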

Mus musculus [14] = assay: Toxicity in NZB/W F1 mouse systemic lupus erythematosus model assessed as body weight loss at 5 mg/kg/day, ip bid administered on day 1 at 22 weeks of age measured daily during compound dosing up to 34 weeks of age; type: organism-based; conditions: in vivo; summary of the method: as §3
Mus musculus [15] = assay: Reduction in glomerular cellularity score in kidney of NZB/NZW F1 mouse systemic lupus erythematosus model at 5 mg/kg/day, ip bid administered on day 1 at 22 weeks of age measured daily during compound dosing at 60 weeks by conglomerate blinded analysis; type: functional, organism-based; summary of the method: as §4
Mus musculus [16] = organism: Mus musculus; assay: Neuroprotective activity in C57BL/6 mouse assessed as inhibition of R4A-induced hippocampal neuron apoptosis at 50 uM pretreated to mouse followed by R4A injection measured after 1 day by TUNEL assay; type: functional
Summary of the method: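 Male C57BL/6 mice (30–34 g) anesthetized with 2.5% avertin ip. R4A (20 µg/mL) preincubated with vehicle or compound (50 µM) and injected stereotaxically (2 µL) into dorsal hippocampus CA1.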

Mus musculus [17] = assay: Inhibition of tubule dilation and casts in kidney of NZB/NZW F1 mouse systemic lupus erythematosus model at 5 mg/kg/day, ip bid administered on day 1 at 22 weeks of age measured at 60 weeks by hematoxylin and eosin staining based assay; type: functional, organism-based; summary of the method: as §4
Mus musculus [18] = assay: Reduction in crescents score in kidney of NZB/NZW F1 mouse systemic lupus erythematosus model at 5 mg/kg/day, ip bid administered on day 1 at 22 weeks of age measured daily during compound dosing at 60 weeks by conglomerate blinded analysis; type: functional, organism-based; summary of the method: as §4
Mus musculus [19] = assay: Reduction in glomerular sclerosis score in kidney of NZB/NZW F1 mouse systemic lupus erythematosus model at 5 mg/kg/day, ip bid administered on day 1 at 22 weeks of age measured daily during compound dosing at 60 weeks by conglomerate blinded analysis; type: functional, organism-based; summary of the method: as §4
Mus musculus [20] = assay: Toxicity in CD-1 mouse assessed as drug tolerance at 1 mg/kg, iv as infusion or 10 mg/kg via oral gavage measured up to 60 mins for iv dosing or up to 240 mins for oral gavage; type: organism-based; conditions: in vivo
Mus musculus [21] = assay: Toxicity in NZB/W F1 mouse systemic lupus erythematosus model assessed as prostration at 5 mg/kg/day, ip bid administered on day 1 at 22 weeks of age measured daily during compound dosing up to 34 weeks of age; type: organism-based; conditions: in vivo; summary of the method: as §3

Row | inhibition (Mus musculus [1]) | inhibition (Mus musculus [2]) | IC50 [6] [µM] | inhibition (Mus musculus [13]) | Compound | Activity (Mus musculus [3]) | Activity (Mus musculus [5]) | other results
1 | Active | Dose-dependent effect | – | – | Cc1cccc(C)c1OCC(=O)N[C@@H](Cc1ccccc1)[C@@H](O)C[C@H](Cc1ccccc1)NC(=O)[C@H](C(C)C)N1CCCNC1=O | – | – | –
2 | – | Dose-dependent effect | 4.5 | Active | CC(C)(C)NC[C@@H]1CC2CCCCC2CN1C[C@@H](O)[C@H](Cc1ccccc1)NC[C@H](CCN)NCC1Nc2ccccc2CC1O (stereo partly drawn) | Non-Toxic | Non-Toxic | Time (Mus musculus [4]): 26 - 36 weeks; Activity (Mus musculus [7]): Active; inhibition (Mus musculus [8]): Active; inhibition (Mus musculus [9]): Active; inhibition (Mus musculus [10]): Active; Activity (Mus musculus [11]): Active; inhibition (Mus musculus [12]): Active; Activity (Mus musculus [14]): < 20%; Activity (Mus musculus [15]): Active; inhibition (Mus musculus [16]): Active; inhibition (Mus musculus [17]): Active; Activity (Mus musculus [18]): Active; Activity (Mus musculus [19]): Active; Activity (Mus musculus [20]): Non-Toxic; Activity (Mus musculus [21]): Non-Toxic
3 | Active | Dose-dependent effect | – | Active | Cc1c(O)cccc1C(=O)N[C@@H](CSc1ccccc1)[C@H](O)CN1C[C@H]2CCCC[C@H]2C[C@H]1C(=O)NC(C)(C)C | – | – | –
4 | – | – | 42.7 | – | CC(C)(C)NC[C@@H]1CNCCN1C[C@@H](O)C[C@H](CN[C@H]1c2ccccc2C[C@H]1O)Cc1ccccc1 | – | – | –
5 | – | Dose-dependent effect | 2.08 | Active | CNCCCN[C@H](CN[C@@H](Cc1ccccc1)C[C@H](O)[C@H](Cc1ccccc1)NCCOc1c(C)cccc1C)C(C)C | Non-Toxic | Non-Toxic | –
6 | – | Dose-dependent effect | 7.27 | Active | Cc1c(O)cccc1CN[C@@H](CSc1ccccc1)[C@H](O)CN1C[C@H]2CCCC[C@H]2C[C@H]1CNC(C)(C)C | Non-Toxic | Non-Toxic | inhibition (Mus musculus [16]): Active
7 | Active | – | – | – | CC(C)(C)NC(=O)[C@@H]1CN(Cc2cccnc2)CCN1C[C@@H](O)C[C@@H](Cc1ccccc1)C(=O)N[C@H]1c2ccccc2C[C@H]1O | – | – | –
